# Measurements published in article PMC5733704 (Bioorganic & medicinal chemistry, 2017).
# pIC50: −log10 of the molar value. “Also recorded” adds a separate entry of the source.
# Key:
# [1] = target: AbFabI (Acinetobacter baumannii, UniProt A0ABX6CD96); assay: AbFabI enzyme inhibition, NADH fluorescence IC50 assay; format: biochemical; conditions: for pIC50: IC50 against AbFabI, 200 nM AbFabI, 300 μM crotonyl-CoA, 200 μM NADH; for fold higher AbFabI IC50 than compound 23: relative to compound 23
# [2] = system: A. baumannii strain 2208; assay: Checkerboard MIC with polymixin B nonapeptide against A. baumannii strain 2208; format: cell-based
# [3] = system: MDR A. baumannii; assay: Checkerboard MIC with colistin against MDR A. baumannii; format: cell-based
# [4] = system: S. aureus; assay: MIC against S. aureus, stated across the strains tested; format: cell-based; conditions: Staphylococcus aureus, read-out: MIC in S. aureus (across strains tested), in μM
# [5] = target: T1, SaFabI (Staphylococcus aureus, UniProt Q6GI75); assay: SaFabI enzyme inhibition, NADPH fluorescence IC50 assay; format: biochemical; conditions: for fold improvement in SaFabI IC50 compared to compound 1: relative to compound 1; for fold less potent than compound 8 (SaFabI IC50): relative to compound 8
# T1 sequence (Q6GI75 1-256): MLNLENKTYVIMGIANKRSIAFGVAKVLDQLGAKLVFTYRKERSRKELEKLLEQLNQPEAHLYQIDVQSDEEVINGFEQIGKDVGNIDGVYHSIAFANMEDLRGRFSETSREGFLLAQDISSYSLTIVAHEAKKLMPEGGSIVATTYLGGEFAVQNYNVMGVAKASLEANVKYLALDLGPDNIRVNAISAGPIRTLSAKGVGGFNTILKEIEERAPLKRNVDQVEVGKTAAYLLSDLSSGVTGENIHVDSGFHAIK
# Method in brief: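 NADPH fluorescence was read at 340/460 nm. Test compound ranged 0.4 nM–200 μM. Percent inhibition came from 10-min slopes versus DMSO control. At least two independent runs, each in duplicate. Interference was checked before substrate addition.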
# [6] = system: A. baumannii strain 2208; assay: Checkerboard MIC with colistin against A. baumannii strain 2208; format: cell-based
# [7] = system: E. coli strain BW25113 ΔTolC; assay: MIC, microbroth dilution, E. coli efflux pump mutant; format: cell-based; conditions: Escherichia coli, BW25113, read-out: MIC E. coli TolC- strain, in μM
# [8] = system: S. aureus strain RN4220 overexpressing SaFabI; assay: MIC, microbroth dilution, S. aureus RN4220 overexpressing SaFabI; format: cell-based; conditions: versus native strain RN4220; 4-fold or higher indicates on-target
# [9] = system: S. aureus strain RN4220 overexpressing SaFabI; conditions: control; cited from earlier work
structure (smiles),measurement,setting,value
O=C(Cc1ccccc1Cl)N1CCC(c2ccccc2)C1 (stereo not drawn) [Compound 1],pIC50,[1],> 5.00
same,Effect,[2],Synergy
same,Effect,[3],Synergy
same,MIC,[4],42 to 84 µM
O=C(Cc1ccccc1F)N1CCC(c2ccccc2)C1 (stereo not drawn) [Compound 2],fold improvement in SaFabI IC50 compared to compound 1,[5],2 fold
same,pIC50,[1],> 5.00
COc1ccccc1C1CCN(C(=O)Cc2ccccc2F)C1 (stereo not drawn) [Compound 3],fold less potent than compound 8 (SaFabI IC50),[5],9 fold
O=C(Cc1cccc(F)c1F)N1CCC(c2ccccc2)C1 (stereo not drawn) [Compound 4],pIC50,[1],> 5.00
COc1ccccc1C1CCN(C(=O)Cc2cccc(F)c2F)C1 (stereo not drawn) [Compound 5],fold less potent than compound 8 (SaFabI IC50),[5],6 fold
O=C(Cc1c(F)cccc1F)N1CCC(c2ccccc2)C1 (stereo not drawn) [Compound 6],fold improvement in SaFabI IC50 compared to compound 1,[5],5 fold
same,pIC50,[1],> 5.00
COc1ccccc1C1CCN(C(=O)Cc2c(F)cccc2F)C1 (stereo not drawn) [Compound 7],fold poorer SaFabI inhibitory activity compared to compound 6,[5]; relative to compound 6,~3 fold
same,fold less potent than compound 8 (SaFabI IC50),[5],11 fold
same,pIC50,[1],> 5.00
same,Effect,[6],excellent synergy
COc1ccccc1C1CCN(C(=O)Cc2ccccc2Cl)C1 (stereo not drawn) [Compound 8],pIC50,[1],> 5.00
same,Effect,[3],Synergy
COc1ccc(C2CCN(C(=O)Cc3ccccc3Cl)C2)cc1 (stereo not drawn) [Compound 9],fold less potent than compound 8 (SaFabI IC50),[5],25 fold
O=C(Cc1ccccc1Cl)N1CCC(c2ccccn2)C1 (stereo not drawn) [Compound 10],Effect,[6],did not show synergistic behavior; also recorded: No synergy/Synergy
O=C(Cc1ccccc1Cl)N1CCC(c2nccs2)C1 (stereo not drawn) [Compound 11],Effect,[6],did not show synergistic behavior; also recorded: No synergy
O=C(Cc1ccccc1Cl)N1CCC(c2ccc3c(c2)OCO3)C1 (stereo not drawn) [Compound 12],pIC50,[1],> 5.00
same,fold change in AbFabI IC50 compared to compound 1,[1]; relative to compound 1,2 to 3 fold
same,Effect,[3],Synergy
CC(C)S(=O)(=O)c1ccc(CC(=O)N2CCC(c3ccc4c(c3)OCO4)C2)cc1 (stereo not drawn) [Compound 22],SaFabI enzyme inhibitory activity (in words),[5],not tolerated
same,AbFabI enzyme inhibitory activity (in words),[1],loss in activity
CC(=O)Nc1ccc(/C=C/C(=O)N2CCC(c3ccccc3)C2)cn1 (stereo not drawn) [Compound 23],Effect,[6],did not show synergistic behavior; also recorded: No synergy
COc1ccccc1C1CCN(C(=O)/C=C/c2ccc(NC(C)=O)nc2)C1 (stereo not drawn) [Compound 24],pIC50,[1],> 5.00
same,MIC,[7],2 µM
same,Effect,[2],Synergy
same,Effect,[3],Synergy
CC(=O)Nc1ccc(/C=C/C(=O)N2CCC(c3ccc4c(c3)OCO4)C2)cn1 (stereo not drawn) [Compound 26],Effect,[6],did not show synergistic behavior; also recorded: No synergy
CC(=O)Nc1ccc(/C=C/C(=O)N2CCC(c3nccs3)C2)cn1 (stereo not drawn) [Compound 27],fold higher AbFabI IC50 than compound 23,[1],15 to 40 fold
same,Effect,[6],did not show synergistic behavior; also recorded: No synergy
CC(=O)Nc1ccc(/C=C/C(=O)N2CCC(c3ccccn3)C2)cn1 (stereo not drawn) [Compound 28],fold higher AbFabI IC50 than compound 23,[1],15 to 40 fold
same,Effect,[6],did not show synergistic behavior; also recorded: No synergy
COc1ccccc1C1CCN(C(=O)/C=C/c2ccc(NC(C)=O)cc2)C1 (stereo not drawn) [Compound 29],SaFabI enzyme inhibitory activity (in words),[5],complete loss in enzyme inhibitory activity
same,AbFabI enzyme inhibitory activity (in words),[1],complete loss in enzyme inhibitory activity
O=C(N[C@H](CO)[C@H](O)c1ccc([N+](=O)[O-])cc1)C(Cl)Cl [chloramphenicol],fold increase in MIC with S. aureus strain overexpressing SaFabI,[8],remained unchanged
CC[C@H]1OC(=O)[C@H](C)[C@@H](O[C@H]2C[C@@](C)(OC)[C@@H](O)[C@H](C)O2)[C@H](C)[C@@H](O[C@@H]2O[C@H](C)C[C@H](N(C)C)[C@H]2O)[C@](C)(O)C[C@@H](C)C(=O)[C@H](C)[C@@H](O)[C@]1(C)O [erythromycin],fold increase in MIC with S. aureus strain overexpressing SaFabI,[8],remained unchanged
CN[C@@H]1[C@H](O[C@H]2[C@H](O[C@H]3[C@H](O)[C@@H](O)[C@H](N=C(N)N)[C@@H](O)[C@@H]3N=C(N)N)O[C@@H](C)[C@]2(O)C=O)O[C@@H](CO)[C@H](O)[C@H]1O [streptomycin],fold increase in MIC with S. aureus strain overexpressing SaFabI,[8],remained unchanged
CN(C)[C@@H]1C(O)=C(C(N)=O)C(=O)[C@@]2(O)C(O)=C3C(=O)c4c(O)cccc4[C@@](C)(O)[C@H]3C[C@@H]12 [tetracycline],fold increase in MIC with S. aureus strain overexpressing SaFabI,[8],remained unchanged
Oc1cc(Cl)ccc1Oc1ccc(Cl)cc1Cl [triclosan],fold increase in MIC with S. aureus strain overexpressing FabI,[9],8 fold
